Source: ChEMBL document CHEMBL1123882, “Potential antitumor agents. 51. Synthesis and antitumor activity of substituted phenazine-1-carboxamides” (J Med Chem, 1987)

Tests used:
L1210 [1] = test: Tested for comparative cytotoxicity as ratio of IC50 value, relative to 3-substituted derivative (1.00).; format: functional, Mus musculus
L1210 [2] = test: Tested for comparative cytotoxicity as ratio of IC50 value, relative to OMe derivative (1.00).; format: functional, Mus musculus
[3] = Lipophilicity (HPLC); format: physicochemical
[4] = system: Lewis lung carcinoma cell line; test: Optimal dose required after intraperitoneal administration on days 5,9 and 13 to inhibit the growth of lewis lung carcinoma (LL) cells was determined (in vivo); format: functional, Mus musculus
Summary of the method: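 Mice were inoculated iv with 10^6 Lewis lung cells. Drug was given ip in 0.1 mL 30% v/v EtOH/water on days 5, 9 and 13. The optimal dose (mg/kg per day) is the one giving maximal increase in life span; survivors were scored at 60 days, in groups of six.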

P388 [5] = test: Optimal dose in mg/kg administered intraperitoneally on days 1,5 and 9 required to inhibit the growth of P388 leukemia cells was determined (in vivo); format: functional, Mus musculus
Summary of the method: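 Mice were inoculated ip with 10^6 P388 cells. Drug was given ip as a solution in 0.1 mL 30% v/v EtOH/water on days 1, 5 and 9. The optimal dose (mg/kg per day) is the one giving maximal increase in life span; survivors were scored at 50 days, in groups of six.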

P388 [6] = test: (§1) Average increase in life span of treated animals over control groups of tumor-bearing untreated animals when given at optimal dose; NA means no significant activity (in vivo); format: functional, organism-based; conditions: Mus musculus
Summary of the method: (§2)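 Mice received drug ip as a solution in 0.1 mL 30% v/v EtOH/water at the optimal dose. For P388, 10^6 cells were inoculated ip and drug given on days 1, 5 and 9. For LL, 10^6 cells were inoculated iv and drug given on days 5, 9 and 13. ILS is the mean life-span increase over untreated tumor-bearing controls, significant above 20% (P388) or 40% (LL). Groups were of six. NA means no significant activity up to acutely toxic doses.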

[7] = system: Lewis lung carcinoma cell line; test: as §1; format: functional, organism-based; conditions: Mus musculus; summary of the method: as §2
L1210 [8] = test: Nanomolar concentration required to reduce the growth of L1210 cells in culture to 50% of control values after 70 h (in vitro); format: functional, cell-based; conditions: Mus musculus, L1210, 70 h
Summary of the method: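 L1210 cells were grown in culture with drug for 70 h. IC50 is the drug concentration (nM) reducing growth to 50% of control values.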

P388 [9] = test: (§3) Average increase in life span of treated animals over control groups of tumor-bearing untreated animals when given at optimal dose (in vivo); format: functional, Mus musculus
Summary of the method: (§4)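 Mice inoculated ip with 10^6 P388 cells (drug ip on days 1, 5, 9) or iv with 10^6 Lewis lung cells (drug ip on days 5, 9, 13). Drug given as a solution in 0.1 mL 30% v/v EtOH/water, in mg/kg per day. Value is the average life-span increase versus untreated tumor-bearing controls at the optimal dose. Significance thresholds: ILS >20% (P388), >40% (LL). Groups of six.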

[10] = system: Lewis lung carcinoma cell line; test: as §3; format: functional, Mus musculus; summary of the method: as §4
[11] = system: Lewis lung carcinoma cell line; test: Average increase in life span of treated animals over control groups of tumor-bearing untreated animals when given at optimal dose of 25 mg/kg/day; NA means no significant activity (in vivo); format: functional, organism-based; conditions: Mus musculus, in the assay text read “225 mg/kg/day” for “25 mg/kg/day”; summary of the method: as §2
P388 [12] = test: Average increase in life span of treated animals over control groups of tumor-bearing untreated animals when given at optimal dose of 150 mg/kg/day;NA means no significant activity (in vivo); format: functional, organism-based; conditions: Mus musculus; summary of the method: as §2
[13] = system: Lewis lung carcinoma cell line; test: Average increase in life span of treated animals over control groups of tumor-bearing untreated animals when given at optimal dose;NA means no significant effect (in vivo); format: functional, organism-based; conditions: Mus musculus; summary of the method: as §2

Row | Compound | Ratio (L1210 [1]) | Ratio (L1210 [2]) | Rm [3] | OD [4] [mg/kg/day] | OD (P388 [5]) [mg/kg/day] | IC50 (L1210 [8]) [nM] | ILS max (P388 [9]) | further results
1 | COc1cccc2nc3cccc(C(N)=O)c3nc12 | 0.05 | 1 |  |  |  |  |  | 
2 | COc1ccc2nc3c(C(=O)NCCN(C)C)cccc3nc2c1 |  |  | -0.27 | 150 | 100 | 4100 |  | ILSmax (P388 [6]): Not significant; ILSmax [7]: Not significant
3 | COc1cc(C(N)=O)c2nc3ccccc3nc2c1 | 1 | 1 |  |  |  |  |  | 
4 | NC(=O)c1cccc2nc3c(Cl)cccc3nc12 | 5 | 0.6 |  |  |  |  |  | 
5 | Cc1cc(C(N)=O)c2nc3ccccc3nc2c1 | 1 | 0.5 |  |  |  |  |  | 
6 | Cc1cccc2nc3cccc(C(=O)NCCN(C)C)c3nc12 |  |  | -0.23 | 65 | 65 | 42 | 45 | ILS max [10]: 62
7 | COc1ccc2nc3c(C(N)=O)cccc3nc2c1 | 5 | 1 |  |  |  |  |  | 
8 | COc1cccc2nc3c(C(N)=O)cccc3nc12 | 6 | 1 |  |  |  |  |  | 
9 | CN(C)CCNC(=O)c1cccc2nc3ccccc3nc12 |  |  | -0.29 | 150 | 150 | 1400 | 88 | ILS max [10]: 57
10 | CN(C)CCNC(=O)c1cccc2nc3c(Cl)cccc3nc12 |  |  | -0.18 | 150 | 150 | 780 | 56 | ILS max [10]: 49
11 | CN(C)CCNC(=O)c1cccc2nc3ccc(Cl)cc3nc12 |  |  | -0.2 | 100 | 100 | 670 | 64 | ILS max [10]: 64
12 | CCN(CC)CCNC(=O)c1cccc2nc3ccccc3nc12 |  |  | 0.09 | 150 | 225 | 2100 | 43 | ILS max [7]: Not significant
13 | CN(C)CCNC(=O)c1cc(Cl)cc2nc3ccccc3nc12 |  |  | -0.06 | 150 | 150 | 160 | 106 | ILS max [10]: 63
14 | Cc1ccc2nc3cccc(C(=O)NCCN(C)C)c3nc2c1 |  |  | -0.2 | 225 | 150 | 630 | 60 | ILS max [10]: 81
15 | COc1cccc2nc3c(C(=O)NCCN(C)C)cccc3nc12 |  |  | -0.44 |  | 150 | 5000 |  | ILSmax (P388 [6]): Not significant
16 | Cc1cccc2nc3c(C(N)=O)cccc3nc12 | 2 | 0.6 |  |  |  |  |  | 
17 | Cc1ccc2nc3c(C(N)=O)cccc3nc2c1 | 3.7 | 0.4 |  |  |  |  |  | 
18 | NC(=O)c1cccc2nc3cccc(Cl)c3nc12 | 0.07 | 0.2 |  |  |  |  |  | 
19 | CN(C)CCNC(=O)c1cccc2nc3ccc4ccccc4c3nc12 |  |  | -0.05 | 45 | 30 | 33 | 98 | ILS max [10]: 56
20 | CN(C)CCNC(=O)c1cccc2nc3cccc(Cl)c3nc12 |  |  | -0.37 | 45 | 30 | 11 | 61 | ILS max [10]: 124
21 | CN(C)CCNC(=O)c1cccc2nc3c(ccc4ccccc43)nc12 |  |  | -0.32 | 45 | 45 | 310 | 29 | ILS max [7]: Not significant
22 | COc1ccc(C(=O)NCCN(C)C)c2nc3ccccc3nc12 |  |  | -0.41 |  | 225 | 550 |  | ILSmax (P388 [6]): Not significant

Row | Compound | Ratio (L1210 [1]) | Ratio (L1210 [2]) | Rm [3] | OD [4] [mg/kg/day] | OD (P388 [5]) [mg/kg/day] | IC50 (L1210 [8]) [nM] | ILS max (P388 [9]) | further results
23 | Cc1cc(C(=O)NCCN(C)C)c2nc3ccccc3nc2c1 |  |  | -0.15 | 225 | 225 | 410 | 91 | ILS max [10]: 158
24 | Cc1ccc2nc3c(C(=O)NCCN(C)C)cccc3nc2c1 |  |  | -0.18 | 100 | 150 | 1500 | 29 | ILS max [7]: Not significant
25 | O=C(NCCN1CCOCC1)c1cccc2nc3ccccc3nc12 |  |  | -0.21 | 225 | 225 | 11000 |  | ILSmax (P388 [6]): Not significant; ILSmax [7]: Not significant
26 | Cc1cccc2nc3cccc(C(N)=O)c3nc12 | 0.1 | 0.9 |  |  |  |  |  | 
27 | COc1cc(C(=O)NCCN(C)C)c2nc3ccccc3nc2c1 |  |  | -0.25 | 150 | 100 | 830 | 22 | ILS max [7]: Not significant
28 | NC(=O)c1cc(Cl)cc2nc3ccccc3nc12 | 1 | 0.4 |  |  |  |  |  | 
29 | CN(C)CCCNC(=O)c1cccc2nc3ccccc3nc12 |  |  | -0.21 | 225 | 150 | 1500 |  | ILSmax [11]: Not significant; ILSmax (P388 [12]): Not significant
30 | COc1ccc2nc3ccccc3nc2c1C(=O)NCCN(C)C |  |  | -0.5 | 225 | 225 | 1620 | 33 | ILS max [10]: 43
31 | Cc1ccc(C(N)=O)c2nc3ccccc3nc12 | 1 | 0.7 |  |  |  |  |  | 
32 | CN(C)CCNC(=O)c1cccc2nc3cc(Cl)ccc3nc12 |  |  | -0.13 | 65 | 65 | 1140 | 20 | ILSmax [7]: Not significant
33 | Cc1cccc2nc3c(C(=O)NCCN(C)C)cccc3nc12 |  |  | -0.01 | 150 | 150 | 820 | 58 | ILS max [7]: Not significant
34 | COc1ccc(C(N)=O)c2nc3ccccc3nc12 | 0.6 | 1 |  |  |  |  |  | 
35 | CN(C)CCNC(=O)c1c(Cl)ccc2nc3ccccc3nc12 |  |  | -0.27 |  | 100 | 14900 |  | ILSmax (P388 [6]): Not significant
36 | O=C(NCCNCCO)c1cccc2nc3ccccc3nc12 |  |  | -0.32 | 65 | 65 | 2000 |  | ILS max (P388 [6]): Not significant; ILS max [7]: Not significant
37 | NC(=O)c1cccc2nc3cc(Cl)ccc3nc12 | 7.1 | 0.3 |  |  |  |  |  | 
38 | CN(C)CCNC(=O)c1cc2ccccc2c2nc3ccccc3nc12 |  |  | 0.11 | 65 | 65 | 170 | 84 | ILS max [7]: Not significant
39 | NC(=O)c1cccc2nc3ccc(Cl)cc3nc12 | 4.2 | 0.6 |  |  |  |  |  | 
40 | Cc1ccc(C(=O)NCCN(C)C)c2nc3ccccc3nc12 |  |  | 0.08 | 150 | 100 | 400 | 28 | ILS max [13]: Not significant
41 | COc1ccc2nc3cccc(C(N)=O)c3nc2c1 | 1.4 | 1 |  |  |  |  |  | 
42 | Cc1ccc2nc3cccc(C(N)=O)c3nc2c1 | 1.5 | 0.9 |  |  |  |  |  | 
43 | COc1cccc2nc3cccc(C(=O)NCCN(C)C)c3nc12 |  |  | -0.42 | 100 | 100 | 48 | 106 | ILS max [10]: 128
44 | COc1ccc2nc3cccc(C(=O)NCCN(C)C)c3nc2c1 |  |  | -0.33 | 150 | 100 | 1050 | 39 | ILS max [7]: Not significant
